Experimental data pooled from the literature.
Lines come from different studies, so protocols differ.
Target: Glycogen synthase kinase-3 alpha (GSK3A, Homo sapiens, UniProt P49840)

SMILES | test | conditions | endpoint | result
O=C(O)[C@@H]1[C@@H](Cn2nnc3ccccc3c2=O)CC[C@H]1C(=O)c1ccc(OCCC2CCOCC2)cc1 | cell-free assay, competition with immobilised ligand | 1 µM | remaining binding | 93%
COc1cc(Cl)c(C(=O)N[C@@H](CN[C@H]2CC[C@@H](N)CC2)Cc2ccc(C#N)cc2)cc1-c1ccc(CN[C@H](C)c2ccc(C)cc2)o1 | enzyme activity, inhibitor | 1 µM | remaining activity | 106%
Nc1ncnc2occ(-c3ccc(NC(=O)Nc4cc(C(F)(F)F)ccc4F)cc3)c12 | enzyme activity, inhibitor | 20 µM | remaining activity | 17%
CS(=O)(=O)N1CCCC(NC(=O)[C@H](CCC2CCCCC2)NC(=O)c2ccc(CNc3ncnc4c3nnn4-c3ccccc3)cc2)C1 (stereo partly drawn) | cell-free assay, competition with immobilised ligand | 0.1 µM | remaining binding | 100%
O=C1Cc2c([nH]c3ccc([N+](=O)[O-])cc23)-c2ccccc2N1 | cell-free assay | 0.5 µM | remaining signal | 0.971%
CN1CC(Oc2cnc(C#N)cc2-c2ccn3nc(NC(=O)C4CC4)cc3c2)C1 | enzyme activity, inhibitor | 1 µM | inhibition | -14%
O=C(Nc1cnc(Oc2ccc(F)cc2)nc1)N1CCc2ncccc2[C@@H]1c1ccc(F)cc1 | cell-free assay, competition with immobilised ligand | 1 µM | remaining binding | 93%
c1ccc(CNc2nc(N3CCOc4ccccc43)nc3c2CCCC3)cc1 | target engagement in cells, inhibitor, chemoproteomics | 20 mM | inhibition | 0%
Cc1ccc(Nc2nccc(N(C)c3ccc4c(C)n(C)nc4c3)n2)cc1S(N)(=O)=O | enzyme activity, inhibitor | 10 µM | inhibition | 48%
CC(C)(O)[C@H]1CC[C@H](Nc2ccc3ncc(-c4cccc(C(F)(F)F)c4)n3n2)CC1 | enzyme activity, inhibitor | 1 µM | remaining activity | 90%
COc1cc2ncnc(Nc3ccc(Oc4ccccc4)c(C)c3C)c2cc1OC | enzyme activity, inhibitor | 1 µM | inhibition | 2%
O=C(Nc1cnn(-c2csc(C(=O)NC3COC3)c2)c1)Nc1ccccc1Cl | enzyme activity, inhibitor | 5 µM | remaining activity | 97.4%
CCN(CC)CCNC(=O)c1c(C)[nH]c(/C=C2\C(=O)Nc3ccc(F)cc32)c1C | enzyme activity, inhibitor | 0.3 µM | inhibition | 2%
Cc1cnc(NC2CCOCC2)nc1-n1cnc(C(=O)NC(CN)c2cc(F)cc(Cl)c2)c1 (stereo not drawn) | enzyme activity, inhibitor, radiometric | 1 µM | remaining activity | 8%
C[C@@H]1CN(c2cc(-c3n[nH]c4ccc(OC5(C)CC5)cc34)ncn2)C[C@H](C)O1 | cell-free assay, competition with immobilised ligand | 0.1 µM | remaining binding | 100%
CNC(=O)c1cc(Oc2ccc(NC(=O)Nc3ccc(Cl)c(C(F)(F)F)c3)cc2)ccn1 | cell-free assay | 0.5 µM | remaining signal | 103%
CC(C)(C)c1nc2c(s1)c1nc(N)ncc1c1ccc(NS(=O)(=O)c3c(F)cccc3F)c(F)c12 | enzyme activity, inhibitor, radiometric | 1 µM | remaining activity | 88%
Cn1cnc(Br)c1C1=CN(c2ncnc3[nH]cnc23)CCS1 | enzyme activity, inhibitor, radiometric | 2 µM | inhibition | 84.1%
Cc1ccc(C(=O)NCc2ccsc2)cc1C#Cc1cn(C(C)C)c2ncnc(N)c12 | enzyme activity, inhibitor | 1 µM | activity vs control | 91%
O=C(N1CCS(=O)(=O)CC1)N1C[C@H](c2ccc(OC(F)(F)F)cc2)C[C@H](c2nc(C3CC3)no2)C1 | cell-free assay, competition with immobilised ligand | 1 µM | remaining binding | 100%
O=C1Nc2ccc(Cl)cc2C1=Cc1cc(Cl)c(O)c(Cl)c1 | cell-free assay | 0.5 µM | remaining signal | 76.1%
Cc1nc(Cc2cccc(C(F)(F)F)c2)sc1-c1ccc(C(N)=O)nc1 | cell-free assay, competition with immobilised ligand | 1 µM | remaining binding | 82%
CCN(CC)c1ccc(C2=NNC(=O)CC2C)cc1[N+](=O)[O-] (stereo not drawn) | enzyme activity, inhibitor | 10 µM | remaining activity | 89%
Cc1c(NC(=O)c2cc(C(N)=O)nc3cc(F)ccc23)c(C(F)(F)F)nn1Cc1ccc(C(C)(C)C)cc1 | cell-free assay, competition with immobilised ligand | 1 µM | remaining binding | 98%
N#CCCc1ccc2c(c1)-c1[nH]c3ccc([N+](=O)[O-])cc3c1CC(=O)N2 | cell-free assay | 0.5 µM | remaining signal | 0.804%
CO[C@@H](C)c1c(Nc2ccc([C@@H](N(C)C(=O)C3CCS(=O)(=O)CC3)C(F)(F)F)cc2)cnc2cc(Cl)nn12 | cell-free assay, competition with immobilised ligand | 1 µM | remaining binding | 94%
Nc1nc(Nc2ccc(S(N)(=O)=O)cc2)sc1C(=O)c1ccccc1[N+](=O)[O-] | enzyme activity, inhibitor | 0.1 µM | inhibition | 73 to 75%
